Molecules are shown by their SMILES. ≈ marks a conversion by molar mass, not a printed value.

The test system of the first series is Mycobacterium tuberculosis. The experiment in a line: Antitubercular activity against Mycobacterium tuberculosis H37Rv after 4 days by microplate alamar blue assay. The series is classed as functional. The following applies: 96 h. An outline of the steps:
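M. tuberculosis H37Rv (ATCC 27294) in BACTEC 12B medium by MABA; 10 twofold dilutions, usually 100 to 0.19 µg/mL; final titer as printed; 37 °C, Alamar Blue added from day 4 once control wells turned pink, read 24 h later (ex 530/em 590 nm). MIC: lowest concentration giving 90% fluorescence reduction vs controls, taken as IC90 from dose-response curve fit.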
A general note: The colour change of resazurin is a common sign of viable cells or microbes.
In general, IC90 refers to the concentration needed for an effect of 90%. For the compound `CCNC(=S)N/N=C1\C(=O)N(C)c2ccc(OC(F)(F)F)cc21`, the IC90 was above 100 mg/L. Still for that read-out and setting: for `COc1ccc(NC(=S)N/N=C2\C(=O)N(CN3CCOCC3)c3ccc(OC(F)(F)F)cc32)cc1` the value was above 100 mg/L.

The compound `O=C1/C(=N\NC(=S)Nc2ccc([N+](=O)[O-])cc2)c2cc(OC(F)(F)F)ccc2N1CN1CCOCC1` gave an IC90 above 100 mg/L. Same read-out and setting: with `Cc1ccc2c(c1)/C(=N/NC(=S)NC1CCCCC1)C(=O)N2` the figure was 0.795 mg/L (≈ 2.51 µM); with `O=C1/C(=N\NC(=S)Nc2ccc(F)cc2)c2cc(OC(F)(F)F)ccc2N1CN1CCOCC1`, 3.06 mg/L (≈ 6.15 µM).

For the compound `O=C1Nc2ccc(OC(F)(F)F)cc2/C1=N/NC(=S)Nc1ccc([N+](=O)[O-])cc1`, the IC90 was above 100 mg/L. For the compound `C=CCNC(=S)N/N=C1\C(=O)N(C)c2ccc(C)cc21`, the 90% effect concentration (IC90) is above 100 mg/L.

Turning to `Cc1ccc2c(c1)/C(=N/NC(=S)NCc1ccccc1)C(=O)N2`, the IC90 was above 100 mg/L.

Compound `CCNC(=S)N/N=C1\C(=O)Nc2ccc(C)cc21` came in with an IC90 above 100 mg/L.

On to `Cc1ccc2c(c1)/C(=N/NC(=S)Nc1ccccc1)C(=O)N2`, for which the IC90 amounted to 1.43 mg/L (≈ 4.62 µM).

In the case of `O=C1/C(=N\NC(=S)Nc2ccc(Br)cc2)c2cc(OC(F)(F)F)ccc2N1CN1CCOCC1`, the IC90 is 3.03 mg/L (≈ 5.43 µM). Same read-out and setting: with `CCCCNC(=S)N/N=C1\C(=O)N(CN2CCOCC2)c2ccc(OC(F)(F)F)cc21` the figure was above 100 mg/L; with `Cc1ccc(NC(=S)N/N=C2\C(=O)Nc3ccc(OC(F)(F)F)cc32)cc1`, above 100 mg/L. Compound `Cc1ccc2c(c1)/C(=N/NC(=S)Nc1cccc(Br)c1)C(=O)N2` gave a 90% effect concentration (IC90) of 1.49 mg/L (≈ 3.83 µM).

`CN1C(=O)/C(=N\NC(=S)Nc2ccc(F)cc2)c2cc(OC(F)(F)F)ccc21` registered an IC90 above 100 mg/L.

`COc1ccc(NC(=S)N/N=C2\C(=O)Nc3ccc(OC(F)(F)F)cc32)cc1` returned an IC90 above 100 mg/L. Compound `Cc1ccc(NC(=S)N/N=C2\C(=O)Nc3ccc(C)cc32)cc1` yielded an IC90 above 100 mg/L. The same measure, in the same setting: with `CN1C(=O)/C(=N\NC(=S)Nc2ccc(Br)cc2)c2cc(OC(F)(F)F)ccc21` the figure was above 100 mg/L; with `Cc1ccc2c(c1)/C(=N/NC(=S)NC1CCCCC1)C(=O)N2C`, above 100 mg/L.

In turn, `CCNC(=S)N/N=C1\C(=O)N(C)c2ccc(C)cc21` came in with an IC90 above 100 mg/L. Take `C=CCNC(=S)N/N=C1\C(=O)Nc2ccc(C)cc21`: the IC90 was above 100 mg/L. Take `CCCCNC(=S)N/N=C1\C(=O)N(C)c2ccc(C)cc21`: the IC90 is above 100 mg/L. As for `Cc1ccc2c(c1)/C(=N/NC(=S)Nc1ccc([N+](=O)[O-])cc1)C(=O)N2C`, the IC90 is above 100 mg/L. Same read-out and setting: for `O=C1Nc2ccc(OC(F)(F)F)cc2/C1=N/NC(=S)Nc1ccc(F)cc1` the value was 1.55 mg/L (≈ 3.88 µM); for `Cc1ccc(NC(=S)N/N=C2\C(=O)N(C)c3ccc(C)cc32)cc1`, above 100 mg/L. The compound `Cc1ccc2c(c1)/C(=N/NC(=S)Nc1ccc(F)cc1)C(=O)N2C` showed an IC90 above 100 mg/L. In turn, `Cc1ccc2c(c1)/C(=N/NC(=S)Nc1cccc(Br)c1)C(=O)N2C` gave an IC90 above 100 mg/L.

On to `O=C1Nc2ccc(OC(F)(F)F)cc2/C1=N/NC(=S)NCc1ccccc1`, for which the IC90 is above 100 mg/L.

`CNC(=S)N/N=C1\C(=O)Nc2ccc(OC(F)(F)F)cc21` gave an IC90 above 100 mg/L. The same measure, in the same setting: with `Cc1ccc2c(c1)/C(=N/NC(=S)Nc1ccccc1Br)C(=O)N2` the figure was above 100 mg/L; with `O=C1/C(=N\NC(=S)NCc2ccccc2)c2cc(OC(F)(F)F)ccc2N1CN1CCOCC1`, above 100 mg/L. The same measure, in the same setting: with `Cc1ccc2c(c1)/C(=N/NC(=S)Nc1ccc(Cl)cc1)C(=O)N2` the figure was 3.57 mg/L (≈ 10.3 µM); with `Cc1ccc2c(c1)/C(=N/NC(=S)Nc1ccc(F)cc1)C(=O)N2`, 1.59 mg/L (≈ 4.83 µM); with `Cc1ccc2c(c1)/C(=N/NC(=S)Nc1ccccc1)C(=O)N2C`, above 100 mg/L. For `CCCCNC(=S)N/N=C1\C(=O)N(C)c2ccc(OC(F)(F)F)cc21`, the IC90 is above 100 mg/L. Same read-out and setting: with `CCNC(=S)N/N=C1\C(=O)N(CN2CCOCC2)c2ccc(OC(F)(F)F)cc21` the figure was above 100 mg/L. Same read-out and setting: for `CN1C(=O)/C(=N\NC(=S)Nc2ccc(Cl)cc2)c2cc(OC(F)(F)F)ccc21` the value was above 100 mg/L. On the same count and under the same terms, for `CN1C(=O)/C(=N\NC(=S)NCc2ccccc2)c2cc(OC(F)(F)F)ccc21` the value was above 100 mg/L; for `CNC(=S)N/N=C1\C(=O)Nc2ccc(C)cc21`, above 100 mg/L.

Regarding `O=C1Nc2ccc(OC(F)(F)F)cc2/C1=N/NC(=S)Nc1ccc(Br)cc1`, the IC90 is 1.53 mg/L (≈ 3.33 µM). `CN1C(=O)/C(=N\NC(=S)NC2CCCCC2)c2cc(OC(F)(F)F)ccc21` showed an IC90 above 100 mg/L.

For `Cc1ccc2c(c1)/C(=N/NC(=S)Nc1ccc(Br)cc1)C(=O)N2C`, the IC90 is above 100 mg/L.

As for `CNC(=S)N/N=C1\C(=O)N(CN2CCOCC2)c2ccc(OC(F)(F)F)cc21`, the IC90 is above 100 mg/L. Same read-out and setting: with `C=CCNC(=S)N/N=C1\C(=O)N(C)c2ccc(OC(F)(F)F)cc21` the figure was above 100 mg/L; with `CCCCNC(=S)N/N=C1\C(=O)Nc2ccc(C)cc21`, 0.911 mg/L (≈ 3.14 µM). The compound `Cc1ccc2c(c1)/C(=N/NC(=S)Nc1ccccc1Br)C(=O)N2C` gave an IC90 above 100 mg/L. On the same count and under the same terms, with `Cc1ccc2c(c1)/C(=N/NC(=S)Nc1ccc(Br)cc1)C(=O)N2` the figure was above 100 mg/L. The same measure, in the same setting: for `O=C1Nc2ccc(OC(F)(F)F)cc2/C1=N/NC(=S)Nc1ccccc1` the value was above 100 mg/L; for `CNC(=S)N/N=C1\C(=O)N(C)c2ccc(C)cc21`, above 100 mg/L; for `C=CCNC(=S)N/N=C1\C(=O)N(CN2CCOCC2)c2ccc(OC(F)(F)F)cc21`, above 100 mg/L.

The compound `Cc1ccc2c(c1)/C(=N/NC(=S)Nc1ccc([N+](=O)[O-])cc1)C(=O)N2` displayed an IC90 above 100 mg/L. Still for that read-out and setting: for `O=C1/C(=N\NC(=S)NC2CCCCC2)c2cc(OC(F)(F)F)ccc2N1CN1CCOCC1` the value was 5.69 mg/L (≈ 11.7 µM). The same measure, in the same setting: for `CCNC(=S)N/N=C1\C(=O)Nc2ccc(OC(F)(F)F)cc21` the value was above 100 mg/L; for `O=C1Nc2ccc(OC(F)(F)F)cc2/C1=N/NC(=S)NC1CCCCC1`, above 100 mg/L. On the same count and under the same terms, with `O=C1Nc2ccc(OC(F)(F)F)cc2/C1=N/NC(=S)Nc1ccc(Cl)cc1` the figure was 1.52 mg/L (≈ 3.67 µM). `Cc1ccc(NC(=S)N/N=C2\C(=O)N(CN3CCOCC3)c3ccc(OC(F)(F)F)cc32)cc1`: the IC90 is above 100 mg/L.

As for `CNC(=S)N/N=C1\C(=O)N(C)c2ccc(OC(F)(F)F)cc21`, the IC90 was above 100 mg/L.

Compound `C=CCNC(=S)N/N=C1\C(=O)Nc2ccc(OC(F)(F)F)cc21` registered an IC90 above 100 mg/L. Consider `Cc1ccc2c(c1)/C(=N/NC(=S)NCc1ccccc1)C(=O)N2C`, for which the IC90 was above 100 mg/L.

`CCCCNC(=S)N/N=C1\C(=O)Nc2ccc(OC(F)(F)F)cc21` returned an IC90 above 100 mg/L. Take `CN1C(=O)/C(=N\NC(=S)Nc2ccc([N+](=O)[O-])cc2)c2cc(OC(F)(F)F)ccc21`: the IC90 is above 100 mg/L. The compound `Cc1ccc2c(c1)/C(=N/NC(=S)Nc1ccc(Cl)cc1)C(=O)N2C` displayed an IC90 above 100 mg/L. `O=C1/C(=N\NC(=S)Nc2ccccc2)c2cc(OC(F)(F)F)ccc2N1CN1CCOCC1`: the IC90 is above 100 mg/L. As for `O=C1/C(=N\NC(=S)Nc2ccc(Cl)cc2)c2cc(OC(F)(F)F)ccc2N1CN1CCOCC1`, the IC90 is 3.04 mg/L (≈ 5.92 µM). Same read-out and setting: for `Cc1ccc(NC(=S)N/N=C2\C(=O)N(C)c3ccc(OC(F)(F)F)cc32)cc1` the value was above 100 mg/L. `CN1C(=O)/C(=N\NC(=S)Nc2ccccc2)c2cc(OC(F)(F)F)ccc21` registered an IC90 above 100 mg/L.

System in the next series: not listed separately
Description: Selectivity index, ratio of IC50 for african green monkey Vero cells to IC90 for Mycobacterium tuberculosis H37Rv. The series is classed as toxicity, cell-based. The following applies: read-out: Selectivity Index. An outline of the steps: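 SI = VERO cell IC50 / M. tuberculosis H37Rv MIC. VERO cells exposed 72 h at concentrations up to 10x the H37Rv MIC; viability by MTT (CellTiter 96); IC50 from dose-response curve fit. MIC from MABA against H37Rv in BACTEC 12B medium, 37 °C, 90% fluorescence reduction defining IC90.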
With `Cc1ccc2c(c1)/C(=N/NC(=S)NC1CCCCC1)C(=O)N2`, the selectivity ratio worked out at 1.98. On the same count and under the same terms, with `O=C1/C(=N\NC(=S)Nc2ccc(F)cc2)c2cc(OC(F)(F)F)ccc2N1CN1CCOCC1` the figure was 0.784; with `Cc1ccc2c(c1)/C(=N/NC(=S)Nc1ccccc1)C(=O)N2`, 0.742. The same measure, in the same setting: for `O=C1/C(=N\NC(=S)Nc2ccc(Br)cc2)c2cc(OC(F)(F)F)ccc2N1CN1CCOCC1` the value was 2.46; for `Cc1ccc2c(c1)/C(=N/NC(=S)Nc1cccc(Br)c1)C(=O)N2`, 0.473. The same measure, in the same setting: with `O=C1Nc2ccc(OC(F)(F)F)cc2/C1=N/NC(=S)Nc1ccc(F)cc1` the figure was 1.64; with `CO[C@H]1/C=C/O[C@@]2(C)Oc3c(C)c(O)c4c(O)c(c(/C=N/N5CCN(C)CC5)c(O)c4c3C2=O)NC(=O)/C(C)=C\C=C\[C@H](C)[C@H](O)[C@@H](C)[C@@H](O)[C@@H](C)[C@H](OC(C)=O)[C@@H]1C` [RIFAMPIN], above 800; with `Cc1ccc2c(c1)/C(=N/NC(=S)Nc1ccc(Cl)cc1)C(=O)N2`, 3.46. Take `Cc1ccc2c(c1)/C(=N/NC(=S)Nc1ccc(F)cc1)C(=O)N2`: the selectivity ratio was below 0.123. The same measure, in the same setting: for `O=C1Nc2ccc(OC(F)(F)F)cc2/C1=N/NC(=S)Nc1ccc(Br)cc1` the value was 3.77. In the case of `CCCCNC(=S)N/N=C1\C(=O)Nc2ccc(C)cc21`, the selectivity ratio worked out at 4.82. In the case of `O=C1/C(=N\NC(=S)NC2CCCCC2)c2cc(OC(F)(F)F)ccc2N1CN1CCOCC1`, the selectivity ratio was found to be 4.12.

On to `O=C1Nc2ccc(OC(F)(F)F)cc2/C1=N/NC(=S)Nc1ccc(Cl)cc1`, for which the selectivity ratio is 4.2. Regarding `O=C1/C(=N\NC(=S)Nc2ccc(Cl)cc2)c2cc(OC(F)(F)F)ccc2N1CN1CCOCC1`, the selectivity ratio is 3.19.

Values taken from ChEMBL document CHEMBL1144242, “Synthesis and antituberculosis activity of 5-methyl/trifluoromethoxy-1H-indole-2,3-dione 3-thiosemicarbazone derivatives” (Bioorg Med Chem, 2008).
